Test results as given in ChEMBL document CHEMBL5329191, “Optimization of the 2-arylquinazoline-4(3H)one scaffold for a selective and potent antitrypanosomal agent: modulation of the mechanism of action through chemical functionalization” (RSC Med Chem, 2023).
Values after ≈ are worked out from the molar mass of the structure shown. Active and inactive are the calls of the source. The calls are words filed in the database; no cut-off is given here.

Columns and labels:
[1] = Selectivity index, ratio of CC50 for mouse J774.1 cells to IC50 for Leishmania infantum promastigotes; type: toxicity; conditions: read-out: Ratio CC50/IC50
How it was run: (§1)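 Cytotoxicity (CC50) was measured on murine J774.1A macrophages. Selectivity index is CC50 divided by parasite IC50 (promastigote, epimastigote or axenic amastigote). Values are the mean of three independent experiments.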

[2] = Selectivity index, ratio of CC50 for mouse J774.1 cells to IC50 for Leishmania infantum amastigotes; type: toxicity; conditions: read-out: Ratio CC50/IC50; how it was run: as §1
Leishmania infantum [3] = test: Antileishmanial activity against Leishmania infantum axenic amastigotes; type: functional, organism-based
[4] = Cytotoxicity against mouse J774.1 cells; type: toxicity, cell-based; how it was run: as §1
Leishmania infantum [5] = test: Antileishmanial activity against Leishmania infantum promastigotes; type: functional, organism-based
Trypanosoma cruzi [6] = test: Antitrypanosomal activity against of Trypanosoma cruzi epimastigotes; type: functional, organism-based
[7] = Solubility of the compound by UV-Vis spectroscopy; type: physicochemical
How it was run: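 Solubility in μM was determined by UV-Vis spectroscopy.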

Trypanosoma cruzi [8] = test: Antitrypanosomal activity against of Trypanosoma cruzi epimastigotes in presence of FA; type: functional, organism-based
Trypanosoma cruzi [9] = test: Antitrypanosomal activity against of Trypanosoma cruzi epimastigotes assessed as increase in IC50 in presence of FA; type: functional
Leishmania infantum [10] = test: Antileishmanial activity against Leishmania infantum promastigotes in presence of FA; type: functional, organism-based
Leishmania infantum [11] = test: Antileishmanial activity against Leishmania infantum promastigotes assessed as increase in IC50 in presence of FA; type: functional
Leishmania infantum [12] = test: Induction of NO production in Leishmania infantum promastigotes by Griess method; type: functional, organism-based
How it was run: (§2)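 NO production in parasite cultures was measured at three test concentrations, either 25, 50 and 100 μM or 1, 5 and 10 μM depending on the compound.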

Trypanosoma cruzi [13] = test: Induction of ROS production in Trypanosoma cruzi epimastigotes by DCFH-DA staining based flow cytometry analysis; type: functional, organism-based
How it was run: (§3)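 Oxidative stress in parasite cultures was read fluorometrically with the 2,7-dichlorodihydrofluorescein diacetate (DCFH-DA) probe against a negative-control culture, and was also run with metal cations present.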

Leishmania infantum [14] = test: Induction of ROS production in Leishmania infantum promastigotes by DCFH-DA staining based flow cytometry analysis; type: functional, organism-based; how it was run: as §3
Trypanosoma cruzi [15] = test: Induction of NO production in Trypanosoma cruzi epimastigotes by Griess method; type: functional, organism-based; how it was run: as §2
[16] = Selectivity index, ratio of CC50 for mouse J774.1 cells to IC50 for Trypanosoma cruzi epimastigotes; type: toxicity; conditions: read-out: Ratio CC50/IC50; how it was run: as §1
Leishmania infantum [17] = test: Induction of NO production in Leishmania infantum promastigotes at highest concentration by Griess method; type: functional; how it was run: as §2
Trypanosoma cruzi [18] = test: Induction of NO production in Trypanosoma cruzi epimastigotes at highest concentration by Griess method; type: functional; how it was run: as §2
Trypanosoma cruzi [19] = test: Antitrypanosomal activity against of Trypanosoma cruzi epimastigotes at 25 uM; type: functional
Trypanosoma cruzi [20] = test: Induction of ROS production in Trypanosoma cruzi epimastigotes in presence of Cu2+; type: functional, organism-based; how it was run: as §3
Trypanosoma cruzi [21] = test: […] activity against Trypanosoma cruzi epimastigotes assessed as change in parasites in presence of iron(III); type: functional, organism-based
How it was run: (§4)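 Parasite proliferation was run in the presence of copper(II), iron(III) or zinc(II) salts, each at 1 μM.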

Trypanosoma cruzi [22] = test: […] activity against Trypanosoma cruzi epimastigotes assessed as change in parasites in presence of copper(II); type: functional, organism-based; how it was run: as §4
Leishmania infantum [23] = test: Induction of ROS production in Leishmania infantum promastigotes in presence of Zn2+; type: functional, organism-based; how it was run: as §3
Leishmania infantum [24] = test: Antileishmanial activity against Leishmania infantum promastigotes assessed as decrease in IC50 in presence of iron(III); type: functional, organism-based; how it was run: as §4
Trypanosoma cruzi [25] = test: Induction of ROS production in Trypanosoma cruzi epimastigotes in presence of Zn2+; type: functional, organism-based; how it was run: as §3
Leishmania infantum [26] = test: Antileishmanial activity against Leishmania infantum promastigotes assessed as decrease in IC50 in presence of zinc(II); type: functional, organism-based; how it was run: as §4
Trypanosoma cruzi [27] = test: […] activity against Trypanosoma cruzi epimastigotes assessed as change in parasites in presence of zinc(II); type: functional, organism-based; how it was run: as §4
Leishmania infantum [28] = test: Antileishmanial activity against Leishmania infantum promastigotes assessed as decrease in IC50 in presence of copper(II); type: functional, organism-based; how it was run: as §4
Leishmania infantum [29] = test: Induction of ROS production in Leishmania infantum promastigotes in presence of Cu2+; type: functional, organism-based; how it was run: as §3
Trypanosoma cruzi [30] = test: Induction of ROS production in Trypanosoma cruzi epimastigotes in presence of Fe3+; type: functional, organism-based; how it was run: as §3
Leishmania infantum [31] = test: Induction of ROS production in Leishmania infantum promastigotes in presence of Fe3+; type: functional, organism-based; how it was run: as §3

## CCCCCCCCCCCCCCCCOP(=O)([O-])OCC[N+](C)(C)C [MILTEFOSINE]
[1]
  selectivity ratio: 8.9
[2]
  selectivity ratio: 10.1
Leishmania infantum [3]
  IC50: 8.69 µM
[4]
  CC50: 89.2 µM
Leishmania infantum [5]
  IC50: 10.1 µM

## O=[N+]([O-])c1ccc(/C=N/N=c2\[nH]c(-c3ccc(Br)cc3)nc3ccccc23)o1
Trypanosoma cruzi [6]
  IC50: > 25 µM
Leishmania infantum [5]
  IC50: > 25 µM
[7]
  solubility: 2.67 µM (≈ 1.17 µg/mL)

## O=c1[nH]c(-c2cccc(Cl)c2)nc2ccccc12
Trypanosoma cruzi [6]
  IC50: > 25 µM
Leishmania infantum [5]
  IC50: > 25 µM

## Oc1nc(-c2ccc(F)cc2)nc2ccccc12
Trypanosoma cruzi [6]
  IC50: 22.7 µM
Trypanosoma cruzi [8]
  IC50: 33.2 µM
Trypanosoma cruzi [9]
  Activity: 47%
Leishmania infantum [10]
  IC50: 9.78 µM
Leishmania infantum [11]
  Activity: 14%
Leishmania infantum [5]
  IC50: 8.67 µM

## NNc1nc(-c2ccc(F)cc2)nc2ccccc12
Trypanosoma cruzi [6]
  IC50: 17.9 µM
Leishmania infantum [5]
  IC50: 5.01 µM

## O=c1[nH]c(-c2ccc(Br)cc2)nc2ccccc12
Trypanosoma cruzi [6]
  IC50: 19.8 µM
Leishmania infantum [5]
  IC50: 6.89 µM

## O=[N+]([O-])c1ccc(/C=N/N=c2\[nH]c(-c3cccc(Br)c3)nc3ccccc23)o1
Trypanosoma cruzi [6]
  IC50: > 25 µM
Leishmania infantum [5]
  IC50: > 25 µM
[7]
  solubility: 5.67 µM (≈ 2.48 µg/mL)

## O=c1[nH]c(-c2ccc(Cl)cc2)nc2ccccc12
Trypanosoma cruzi [6]
  IC50: 18.1 µM
Leishmania infantum [12]
  Activity: inactive
Trypanosoma cruzi [8]
  IC50: 24.2 µM
Trypanosoma cruzi [9]
  Activity: 34%
Leishmania infantum [10]
  IC50: 6.22 µM
Trypanosoma cruzi [13]
  Activity: inactive
Leishmania infantum [14]
  Activity: inactive
Leishmania infantum [11]
  Activity: 27%
Trypanosoma cruzi [15]
  Activity: inactive
Leishmania infantum [5]
  IC50: 4.88 µM

## O=c1[nH]c(-c2cccc(Br)c2)nc2ccccc12
Trypanosoma cruzi [6]
  IC50: > 25 µM
Leishmania infantum [5]
  IC50: > 25 µM

## CC1CS(=O)(=O)CCN1/N=C/c1ccc([N+](=O)[O-])o1 (stereo not drawn) [NIFURTIMOX]
[16]
  selectivity ratio: 36.3

## Cc1ccc(-c2nc3ccccc3/c(=N/N=C/c3ccc([N+](=O)[O-])o3)[nH]2)cc1
Trypanosoma cruzi [6]
  IC50: > 25 µM
Leishmania infantum [5]
  IC50: > 25 µM
[7]
  solubility: 7.23 µM (≈ 2.7 µg/mL)

## O=[N+]([O-])c1ccc(/C=N/N=c2\[nH]c(-c3ccc(Cl)cc3)nc3ccccc23)o1
Trypanosoma cruzi [6]
  IC50: > 25 µM
Leishmania infantum [5]
  IC50: > 25 µM
[7]
  solubility: 3.21 µM (≈ 1.26 µg/mL)

## Cc1ccc(-c2nc3ccccc3c(=O)[nH]2)cc1
Trypanosoma cruzi [6]
  IC50: > 25 µM
Leishmania infantum [5]
  IC50: 5.23 µM

## NNc1nc(-c2ccc(Cl)cc2)nc2ccccc12
Trypanosoma cruzi [6]
  IC50: 11.5 µM
Leishmania infantum [12]
  Activity: Dose-Dependent Effect
Trypanosoma cruzi [8]
  IC50: 19.1 µM
Trypanosoma cruzi [9]
  Activity: 42%
Leishmania infantum [10]
  IC50: 2.05 µM
Trypanosoma cruzi [13]
  Activity: inactive
Leishmania infantum [17]
  Activity: >4 µM
Leishmania infantum [14]
  Activity: inactive
Trypanosoma cruzi [18]
  Activity: >2 µM
Leishmania infantum [11]
  Activity: 31%
Trypanosoma cruzi [15]
  Activity: Dose-Dependent Effect
Leishmania infantum [5]
  IC50: 1.56 µM

## Fc1ccc(-c2nc3ccccc3/c(=N/N=C/c3ccco3)[nH]2)cc1
Trypanosoma cruzi [6]
  IC50: 9.07 µM
Leishmania infantum [12]
  Activity: inactive
[1]
  selectivity ratio: 13.1
[2]
  selectivity ratio: 10.7
Trypanosoma cruzi [8]
  IC50: 33.1 µM
Leishmania infantum [3]
  IC50: 11.1 µM
Trypanosoma cruzi [9]
  Activity: 37%
Trypanosoma cruzi [13]
  Activity: inactive
[16]
  selectivity ratio: 5.7
Leishmania infantum [14]
  Activity: inactive
Leishmania infantum [11]
  Activity: 41%
Trypanosoma cruzi [15]
  Activity: inactive
[4]
  CC50: 119 µM
Leishmania infantum [5]
  IC50: 9.07 µM
[7]
  solubility: 7.87 µM (≈ 2.62 µg/mL)

## NNc1nc(-c2ccc(Br)cc2)nc2ccccc12
Trypanosoma cruzi [6]
  IC50: 14.3 µM
Trypanosoma cruzi [8]
  IC50: 25.2 µM
Trypanosoma cruzi [9]
  Activity: 48%
Leishmania infantum [10]
  IC50: 2.83 µM
Leishmania infantum [11]
  Activity: 33%
Leishmania infantum [5]
  IC50: 2.13 µM

## NNc1nc(-c2cccc(Cl)c2)nc2ccccc12
Trypanosoma cruzi [6]
  IC50: > 25 µM
Trypanosoma cruzi [19]
  inhibition at 25 µM: 38%
Leishmania infantum [5]
  IC50: 4.55 µM

## Cc1ccc(-c2nc(NN)c3ccccc3n2)cc1
Trypanosoma cruzi [6]
  IC50: 18 µM
Leishmania infantum [5]
  IC50: 1.2 µM

## NNc1nc(-c2cccc(Br)c2)nc2ccccc12
Trypanosoma cruzi [6]
  IC50: > 25 µM
Trypanosoma cruzi [19]
  inhibition at 25 µM: 21.4%
Leishmania infantum [5]
  IC50: 21.1 µM

## NNc1nc(-c2ccccc2)nc2ccccc12
Trypanosoma cruzi [6]
  IC50: > 25 µM
Trypanosoma cruzi [19]
  inhibition at 25 µM: 42.7%
Leishmania infantum [5]
  IC50: 12.7 µM

## O=[N+]([O-])c1ccc(/C=N/N=c2\[nH]c(-c3ccccc3)nc3ccccc23)o1
Trypanosoma cruzi [20]
  Activity: Active
Trypanosoma cruzi [21]
  Activity: inactive
Trypanosoma cruzi [6]
  IC50: 0.63 µM
[1]
  selectivity ratio: 17.1
[2]
  selectivity ratio: 16.2
Trypanosoma cruzi [22]
  Activity: inactive
Leishmania infantum [3]
  IC50: 0.93 µM
Leishmania infantum [23]
  Activity: Active
Leishmania infantum [24]
  Activity: Active
Trypanosoma cruzi [25]
  Activity: Active
[16]
  selectivity ratio: 23.9
Leishmania infantum [26]
  Activity: Active
Trypanosoma cruzi [27]
  Activity: inactive
Leishmania infantum [28]
  Activity: Active
Leishmania infantum [29]
  Activity: Active
Trypanosoma cruzi [30]
  Activity: Active
Leishmania infantum [31]
  Activity: Active
[4]
  CC50: 15.1 µM
Leishmania infantum [5]
  IC50: 0.88 µM
[7]
  solubility: 7.99 µM (≈ 2.87 µg/mL)
